Measurements: ChEMBL document CHEMBL4002598, “Fusaric acid and analogues as Gram-negative bacterial quorum sensing inhibitors” (Eur J Med Chem, 2017)
≈ marks a conversion by molar mass, not a printed value. Calls of active or inactive are those of the source. The calls are words filed in the database; no cut-off is given here.

What was measured:
Pseudomonas aeruginosa [1] = assay: Inhibition of LasR-dependent quorum sensing activity in Pseudomonas aeruginosa harboring reporter plasmid lasB-GFP assessed as reduction in GFP expression up to 100 ug/ml measured every 15 mins for 14 hrs by fluorescence assay
Method in brief: (§1)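 P. aeruginosa lasB-gfp and rhlA-gfp reporters, grown 16 h at 37 °C with shaking, then diluted to OD450 0.1 in BT minimal medium (10% A10, 0.5% glucose, 0.5% Casamino Acids). No added signal molecule. Fluorescence at 485/535 nm and growth monitored every 15 min for 14 h at 34 °C. Concentrations up to 100 µg/ml.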

[2] = target: T1, HTH-type quorum-sensing regulator RhlR (Pseudomonas aeruginosa (strain ATCC 15692 / PAO1 / 1C / PRS 101 / LMG12228)) (UniProt P54292); assay: Inhibition of RhlR-dependent quorum sensing activity in Pseudomonas aeruginosa harboring reporter plasmid rhlA-gfp assessed as reduction in GFP expression up to 100 ug/ml measured every 15 mins for 14 hrs by fluorescence assay; method in brief: as §1
T1 sequence (whole entry): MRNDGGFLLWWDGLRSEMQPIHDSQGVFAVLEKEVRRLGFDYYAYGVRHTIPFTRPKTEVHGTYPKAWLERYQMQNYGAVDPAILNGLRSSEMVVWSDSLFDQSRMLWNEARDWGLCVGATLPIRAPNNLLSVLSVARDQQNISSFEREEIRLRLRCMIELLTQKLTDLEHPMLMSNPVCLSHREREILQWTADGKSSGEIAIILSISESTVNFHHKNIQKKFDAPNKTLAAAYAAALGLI

Saccharomyces cerevisiae = assay: Inhibition of yeast Pma1 at 100 uM preincubated for 30 mins by spectrophotometric method
Method in brief: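 Pma1 purified from Saccharomyces cerevisiae plasma membrane, 0.5 µg per reaction. Enzyme preincubated 30 min at room temperature with 100 µM compound. Reaction buffer: 5 mM ATP, 10 mM MgSO4, 50 mM KNO3, 5 mM NaN3, 3.5 mM molybdate, 20 mM MES-KOH pH 5.9. Run 30 min, then stopped with acidic molybdate/ascorbate/SDS. Released phosphate read at 860 nm after arsenite-citrate treatment (Baginski method).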

[3] = Inhibition of LuxR-dependent quorum sensing activity in Escherichia coli harboring reporter plasmid LuxI-GFP assessed as reduction in 3-oxo-C6-HSL-induced GFP expression measured every 15 mins for 14 hrs by fluorescence assay
Method in brief: (§2)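 luxI-gfp E. coli reporter grown 16 h at 37 °C, shaking 180 rpm, then diluted to OD450 0.1 in BT minimal medium with 10% A10, 0.5% glucose and 0.5% Casamino Acids. 3-oxo-C6-HSL added at 10 nM final. Compounds run in triplicate as 2-fold dilutions from 100 μg/ml. GFP (ex 485/em 535) and OD450 read every 15 min for 14 h at 34 °C. IC50 taken from GFP curves.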

Escherichia coli [4] = assay: Growth inhibition of Escherichia coli at 0.39 to 100 ug/ml; method in brief: as §2
Escherichia coli [5] = assay: Inhibition of LuxR-dependent quorum sensing activity in Escherichia coli harboring reporter plasmid LuxI-GFP assessed as reduction in 3-oxo-C6-HSL-induced GFP expression at 6.2 to 50 ug/ml measured every 15 mins for 14 hrs by fluorescence assay
Escherichia coli [6] = assay: Inhibition of LuxR-dependent quorum sensing activity in Escherichia coli harboring reporter plasmid LuxI-GFP assessed as reduction in 3-oxo-C6-HSL-induced GFP expression up to 100 ug/ml measured every 15 mins for 14 hrs by fluorescence assay; method in brief: as §2
[7] = Inhibition of quorum sensing system in Agrobacterium tumefaciens harboring traG-LacZ reporter fusion measured after 4 hrs by beta-galactosidase reporter gene assay
Pseudomonas aeruginosa [8] = assay: Inhibition of LasR-dependent quorum sensing activity in Pseudomonas aeruginosa harboring reporter plasmid lasB-GFP assessed as reduction in GFP expression at >125 ug/ml measured every 15 mins for 14 hrs by fluorescence assay
Method in brief: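 P. aeruginosa lasB-gfp monitor: 16 h overnight culture (37 °C, 180 rpm) diluted to OD450 0.1 in BT minimal medium plus 10% A10, 0.5% glucose, 0.5% Casamino Acids. No signal molecule added. GFP at ex 485/em 535 nm with growth, every 15 min over 14 h at 34 °C. Triplicate, 2-fold dilutions from 1000 μg/ml.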

Pseudomonas aeruginosa [9] = assay: Growth inhibition of Pseudomonas aeruginosa at >125 ug/ml

Row | Structure (SMILES) | inhibition (Pseudomonas aeruginosa [1]) | inhibition [2] | inhibition (Saccharomyces cerevisiae) | IC50 [3] | growth inhibition (GI) (Escherichia coli [4]) | inhibition (Escherichia coli [5]) | inhibition (Escherichia coli [6]) | IC50 [7] | inhibition (Pseudomonas aeruginosa [8]) | growth inhibition (GI) (Pseudomonas aeruginosa [9])
1 | COC(=O)c1ccc(Cc2ccccc2)cn1 | inactive | inactive | inactive |  |  |  |  |  |  | 
2 | CCCCc1ccc(C(=O)OCC)nc1 | inactive | inactive | inactive | 55 µg/mL (≈ 265 µM) | Non-Toxic | Active |  |  |  | 
3 | CCCNC(=O)c1ccc(NCCC)cn1 | inactive | inactive | inactive |  |  |  |  |  |  | 
4 | C=CCSS/C=C\C[S+]([O-])CC=C (stereo unspecified) [(Z)-Ajoene] |  |  |  | 4 µg/mL (≈ 17.1 µM) |  |  |  |  |  | 
5 | COC(=O)c1ccc(-c2ccnc3ccccc23)cn1 | inactive | inactive | inactive |  | Non-Toxic |  | inactive |  |  | 
6 | COC(=O)c1ccc(-c2ccnc3cc(OC)ccc23)cn1 | inactive | inactive | inactive |  |  |  |  |  |  | 
7 | Cc1ccc(-c2ccc(C(=O)O)nc2)s1 | inactive | inactive | inactive |  |  |  |  |  |  | 
8 | O=C(O)c1ccc(-c2cccc3ccccc23)cn1 | inactive | inactive | inactive |  |  |  |  |  |  | 
9 | CCOC(=O)c1ccc(-c2ccccc2)cn1 | inactive | inactive | inactive | 12 µg/mL (≈ 52.8 µM) | Non-Toxic |  |  |  |  | 
10 | O=C(O)c1ccc(-c2ccccc2)cn1 | inactive | inactive | inactive |  |  |  |  |  |  | 
11 | COC(=O)c1ccc(-c2ccco2)cn1 | inactive | inactive | inactive |  |  |  |  |  |  | 
12 | O=C(O)c1ccc(-c2ccnc3ccccc23)cn1 | inactive | inactive | inactive |  |  |  |  |  |  | 
13 | O=C(O)c1ccc(OCC2CC2)cn1 | inactive | inactive | inactive |  | Toxic |  | Active |  |  | 
14 | COC(=O)c1ccc(-c2nccs2)cn1 | inactive | inactive | inactive |  |  |  |  |  |  | 
15 | O=[N+]([O-])c1cc[n+]([O-])cc1 |  |  |  |  |  |  |  | 171 µM |  | 
16 | COC(=O)c1ccc(-c2cccc(OC)n2)cn1 | inactive | inactive | inactive | 95 µg/mL (≈ 389 µM) | Non-Toxic |  |  |  |  | 
17 | COC(=O)c1ccc(OCC2CC2)cn1 | inactive | inactive | inactive | 14 µg/mL (≈ 67.6 µM) | Non-Toxic |  |  |  |  | 
18 | O=C(O)COc1ccc(C(=O)O)nc1 | inactive | inactive | inactive |  |  |  | inactive |  |  | 
19 | COC(=O)c1ccc(-c2ccc(C)s2)cn1 | inactive | inactive | inactive |  |  |  |  |  |  | 
20 | O=C(O)c1ccc(Br)cn1 | inactive | inactive | inactive |  |  |  |  |  |  | 
21 | COc1ccc2nccc(-c3ccc(C(=O)O)nc3)c2c1 | inactive | inactive | inactive |  | Non-Toxic |  | inactive |  |  | 

Row | Structure (SMILES) | inhibition (Pseudomonas aeruginosa [1]) | inhibition [2] | inhibition (Saccharomyces cerevisiae) | IC50 [3] | growth inhibition (GI) (Escherichia coli [4]) | inhibition (Escherichia coli [5]) | inhibition (Escherichia coli [6]) | IC50 [7] | inhibition (Pseudomonas aeruginosa [8]) | growth inhibition (GI) (Pseudomonas aeruginosa [9])
22 | O=C(O)c1ccc(Cc2ccccc2)cn1 | inactive | inactive | inactive |  |  |  |  |  |  | 
23 | CCCOc1ccc(C(=O)OC)nc1 | inactive | inactive | inactive |  | Non-Toxic |  |  |  |  | 
24 | O=C(O)c1ccc(-c2nccs2)cn1 | inactive | inactive | inactive |  | Non-Toxic |  | inactive |  |  | 
25 | Cc1cc(-c2ccc(C(=O)O)nc2)c2ccccc2n1 | inactive | inactive | inactive |  | Non-Toxic |  | inactive |  |  | 
26 | CCOC(=O)c1ccc(CSCC)cn1 | inactive | inactive | inactive |  |  |  |  |  |  | 
27 | COc1cccc(-c2ccc(C(=O)O)nc2)n1 | inactive | inactive | inactive |  |  |  |  |  |  | 
28 | CCOC(=O)c1ccc(-c2ccc(C)cc2)cn1 | inactive | inactive | inactive |  |  |  |  |  |  | 
29 | COC(=O)c1ccc(-c2cc(C)nc3ccccc23)cn1 | inactive | inactive | inactive |  |  |  |  |  |  | 
30 | COC(=O)c1ccc(OCC(=O)Nc2ccccc2)cn1 | inactive | inactive | inactive | 64 µg/mL (≈ 224 µM) | Non-Toxic |  |  |  |  | 
31 | COC(=O)c1ccc(-c2ccc3cn(C)nc3c2)cn1 | inactive | inactive | inactive |  |  |  |  |  |  | 
32 | CCCOc1ccc(C(=O)O)nc1 | inactive | inactive | inactive |  | Toxic |  | Active |  |  | 
33 | O=C(COc1ccc(C(=O)O)nc1)Nc1ccccc1 | inactive | inactive | inactive |  | Non-Toxic |  | inactive |  |  | 
34 | CCOC(=O)c1ccc(-c2cccc3ccccc23)cn1 | inactive | inactive | inactive |  |  |  |  |  |  | 
35 | COC(=O)c1ccc(-c2ccnc3ccc(OC)cc23)cn1 | inactive | inactive | inactive |  |  |  |  |  |  | 
36 | CCOC(=O)c1ccc(Br)cn1 | inactive | inactive | inactive |  |  |  |  |  |  | 
37 | Cn1cc2ccc(-c3ccc(C(=O)O)nc3)cc2n1 | inactive | inactive | inactive |  |  |  |  |  |  | 
38 | Cc1ccc(-c2ccc(C(=O)O)nc2)cc1 | inactive | inactive | inactive |  |  |  |  |  |  | 
39 | O=C(O)c1ccc(-c2ccco2)cn1 | inactive | inactive | inactive |  | Toxic |  | Active |  |  | 
40 | COC(=O)c1ccc(Br)cn1 | inactive | inactive | inactive |  |  |  | inactive |  | Active | Non-Toxic
41 | COc1ccc2c(-c3ccc(C(=O)O)nc3)ccnc2c1 | inactive | inactive | inactive |  |  |  |  |  |  | 
